The target in experiment [1] is Cyclin-dependent kinase 5/CDK5 activator 1 (Homo sapiens, UniProt Q00535). The experiment is described as follows: Inhibition of human recombinant CDK5/p25 using [gamma-33P]ATP as substrate after 30 mins by scintillation counting analysis. It is filed as protein-complex assay. The gist of the method: (§1)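 Compounds were screened first at 10 µM final; those giving under 50% inhibition were scored as IC50 >10 µM, and the rest were taken to IC50 determination (µM). Kinase activities were assayed in triplicate, with standard deviation of single data points typically below 10%. Assay procedures are cited to earlier reports.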

Experiment [2] in a line: Inhibition of pig brain CK1delta/epsilon using RRKHAAIGpSAYSITA as substrate after 30 mins by scintillation counting analysis. The arrangement: species or system Sus scrofa. The gist of the method:
as §1

The target in experiment [3] is Glycogen synthase kinase-3 (Sus scrofa, UniProt B2LUN4+I6LNT8). The experiment is described as follows: Inhibition of pig brain GSK3alpha/beta using YRRAAVPPSPSLSRHSSPHQpSEDEEE as substrate after 30 mins by scintillation counting analysis. Summed up: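 Screened first at 10 μM final; compounds giving under 50% inhibition at that level were recorded as IC50 >10 μM. Kinase activity was assayed in triplicate, and IC50 values are reported in μM.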

Experiment [4] concerns the target Dual specificity tyrosine-phosphorylation-regulated kinase 1A (Rattus norvegicus, UniProt Q63470). In words: Inhibition of rat recombinant GST-tagged DYRK1A expressed in Escherichia coli using KKISGRLSPIMTEQ as substrate after 30 mins by scintillation counting analysis. Summed up:
as §1

In experiment [5] the target is Dual specificity protein kinase CLK1 (Homo sapiens, UniProt P49759). The experiment is described as follows: Inhibition of human recombinant GST-tagged CLK1 expressed in Escherichia coli using GRSRSRSRSRSR as substrate. The gist of the method: as §1

Bounds are passed on as bounds.

Sequence of Dual specificity protein kinase CLK1 (P49759 whole entry): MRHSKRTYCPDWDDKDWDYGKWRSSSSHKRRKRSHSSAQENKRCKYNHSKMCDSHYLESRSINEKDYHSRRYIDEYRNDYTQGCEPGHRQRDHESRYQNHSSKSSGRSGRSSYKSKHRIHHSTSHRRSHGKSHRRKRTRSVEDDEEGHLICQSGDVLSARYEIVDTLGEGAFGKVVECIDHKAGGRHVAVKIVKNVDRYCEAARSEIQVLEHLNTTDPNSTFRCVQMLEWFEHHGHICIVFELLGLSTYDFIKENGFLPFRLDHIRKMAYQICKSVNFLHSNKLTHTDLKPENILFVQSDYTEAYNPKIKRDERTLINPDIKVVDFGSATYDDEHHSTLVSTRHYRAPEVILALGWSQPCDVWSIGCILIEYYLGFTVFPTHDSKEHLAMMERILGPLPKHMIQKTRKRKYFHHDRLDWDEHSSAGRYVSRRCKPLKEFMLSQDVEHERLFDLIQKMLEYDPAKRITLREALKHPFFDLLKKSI
Sequence of Cyclin-dependent kinase 5/CDK5 activator 1 (Q00535 whole entry): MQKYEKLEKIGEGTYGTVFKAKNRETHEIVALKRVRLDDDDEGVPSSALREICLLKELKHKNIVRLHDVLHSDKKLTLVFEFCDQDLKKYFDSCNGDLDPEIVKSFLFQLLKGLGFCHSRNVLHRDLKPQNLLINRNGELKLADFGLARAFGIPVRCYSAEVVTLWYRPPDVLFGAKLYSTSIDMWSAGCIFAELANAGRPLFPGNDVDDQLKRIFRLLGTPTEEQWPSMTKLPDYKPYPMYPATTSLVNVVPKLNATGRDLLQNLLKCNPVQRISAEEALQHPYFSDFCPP
Sequence of Cyclin-dependent kinase 5/CDK5 activator 1 (Q15078 whole entry, further chain): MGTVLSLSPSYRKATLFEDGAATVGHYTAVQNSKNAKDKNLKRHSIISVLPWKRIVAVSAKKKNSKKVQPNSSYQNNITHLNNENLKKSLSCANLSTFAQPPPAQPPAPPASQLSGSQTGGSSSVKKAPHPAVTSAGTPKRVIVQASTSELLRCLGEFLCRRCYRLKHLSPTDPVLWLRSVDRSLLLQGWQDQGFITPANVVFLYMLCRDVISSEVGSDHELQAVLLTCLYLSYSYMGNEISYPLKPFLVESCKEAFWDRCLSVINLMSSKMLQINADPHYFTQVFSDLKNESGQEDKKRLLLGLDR

`c1nc(Nc2ccc3c(c2)OCO3)c2oc3cc(-c4ccc5c(c4)OCO5)cnc3c2n1`: the IC50 in experiment [1], in experiment [2], in experiment [3], in experiment [4] and in experiment [5] was more than 10 µM each time.
On to `Nc1ncnc2c1oc1cc(-c3cccc(Cl)c3)cnc12`, for which the IC50 in experiment [1] was more than 10 µM; in experiment [2] it was more than 10 µM; in experiment [3] it was more than 10 µM; in experiment [4], more than 10 µM; in experiment [5], 1 µM.
Turning to `Nc1ncnc2c1oc1cc(-c3ccc(Cl)c(Cl)c3)cnc12`, the IC50 in experiment [1], in experiment [2], in experiment [3], in experiment [4] and in experiment [5] was more than 10 µM in each case.
Turning to `Nc1ncnc2c1oc1cc(-c3ccc(Cl)cc3Cl)cnc12`, the IC50 in experiment [1] was more than 10 µM; in experiment [2] it was more than 10 µM; in experiment [3], more than 10 µM; in experiment [4], 0.6 µM; in experiment [5], 0.049 µM.
`Nc1ncnc2c1oc1cc(-c3ccc4c(c3)OCO4)cnc12`: the IC50 in experiment [1] is more than 10 µM; in experiment [2] it was more than 10 µM; in experiment [3], more than 10 µM; in experiment [4], 2.3 µM; in experiment [5], 0.32 µM.
Take `c1ccc(Nc2ncnc3c2oc2cc(-c4ccc5c(c4)OCO5)cnc23)cc1`: the IC50 in experiment [1], in experiment [2], in experiment [3], in experiment [4] and in experiment [5] was more than 10 µM throughout.
`Cc1ccc(Nc2ncnc3c2oc2cc(-c4ccc5c(c4)OCO5)cnc23)cc1`: the IC50 in experiment [1], in experiment [2], in experiment [3], in experiment [4] and in experiment [5] was more than 10 µM in each case.
For `COc1ccc(Nc2ncnc3c2oc2cc(-c4ccc5c(c4)OCO5)cnc23)cc1`, the IC50 in experiment [1], in experiment [2], in experiment [3], in experiment [4] and in experiment [5] was more than 10 µM throughout.
Turning to `COc1ccc(Nc2ncnc3c2oc2cc(-c4ccc5c(c4)OCO5)cnc23)cc1OC`, the IC50 in experiment [1], in experiment [2], in experiment [3], in experiment [4] and in experiment [5] was more than 10 µM each time.
In the case of `COc1cc(Nc2ncnc3c2oc2cc(-c4ccc5c(c4)OCO5)cnc23)cc(OC)c1OC`, the IC50 in experiment [1], in experiment [2], in experiment [3], in experiment [4] and in experiment [5] was more than 10 µM in each case.
For `Clc1ccc(Nc2ncnc3c2oc2cc(-c4ccc5c(c4)OCO5)cnc23)cc1Cl`, the IC50 in experiment [1], in experiment [2], in experiment [3], in experiment [4] and in experiment [5] was more than 10 µM in each case.
Consider `Clc1ccc(Nc2ncnc3c2oc2cc(-c4ccc5c(c4)OCO5)cnc23)cc1`, for which the IC50 in experiment [1], in experiment [2], in experiment [3], in experiment [4] and in experiment [5] was more than 10 µM each time.
Take `Fc1ccc(Nc2ncnc3c2oc2cc(-c4ccc5c(c4)OCO5)cnc23)cc1Cl`: the IC50 in experiment [1], in experiment [2], in experiment [3], in experiment [4] and in experiment [5] was more than 10 µM in each case.
Take `Nc1ncnc2c1oc1cccnc12`: the IC50 in experiment [1], in experiment [2], in experiment [3], in experiment [4] and in experiment [5] was more than 10 µM each time.
As to `c1ccc(Nc2ncnc3c2oc2cccnc23)cc1`, the IC50 in experiment [1], in experiment [2], in experiment [3], in experiment [4] and in experiment [5] was more than 10 µM in each case.
As for `COc1ccc(Nc2ncnc3c2oc2cccnc23)cc1`, the IC50 in experiment [1], in experiment [2], in experiment [3], in experiment [4] and in experiment [5] was more than 10 µM each time.
With `COc1ccc(Nc2ncnc3c2oc2cccnc23)cc1OC`, the IC50 in experiment [1], in experiment [2], in experiment [3], in experiment [4] and in experiment [5] was more than 10 µM each time.
`COc1cc(Nc2ncnc3c2oc2cccnc23)cc(OC)c1`: the IC50 in experiment [1], in experiment [2], in experiment [3], in experiment [4] and in experiment [5] was more than 10 µM throughout.
On to `COc1cc(Nc2ncnc3c2oc2cccnc23)cc(OC)c1OC`, for which the IC50 in experiment [1], in experiment [2], in experiment [3], in experiment [4] and in experiment [5] was more than 10 µM throughout.
As to `c1cnc2c(c1)oc1c(Nc3ccc4c(c3)OCO4)ncnc12`, the IC50 in experiment [1], in experiment [2], in experiment [3], in experiment [4] and in experiment [5] was more than 10 µM throughout.
In the case of `C1=COc2cc(Nc3ncnc4c3oc3cccnc34)ccc2O1`, the IC50 in experiment [1], in experiment [2], in experiment [3], in experiment [4] and in experiment [5] was more than 10 µM each time.
With `Fc1ccc(Nc2ncnc3c2oc2cccnc23)cc1Cl`, the IC50 in experiment [1], in experiment [2], in experiment [3], in experiment [4] and in experiment [5] was more than 10 µM in each case.
For the compound `Fc1cc(Br)ccc1Nc1ncnc2c1oc1cccnc12`, the IC50 in experiment [1], in experiment [2], in experiment [3], in experiment [4] and in experiment [5] was more than 10 µM throughout.
As to `Nc1ncnc2c1oc1cc(-c3ccccc3)cnc12`, the IC50 was more than 10 µM in experiment [1]; more than 10 µM in experiment [2]; more than 10 µM in experiment [3]; 3.1 µM in experiment [4]; 0.69 µM in experiment [5].
Turning to `Cc1ccc(-c2cnc3c(c2)oc2c(N)ncnc23)cc1`, the IC50 in experiment [1] was more than 10 µM; in experiment [2], more than 10 µM; in experiment [3], more than 10 µM; in experiment [4] it was 4.4 µM; in experiment [5] it was 0.61 µM.
Take `COc1ccc(-c2cnc3c(c2)oc2c(N)ncnc23)cc1`: the IC50 in experiment [1], in experiment [2], in experiment [3], in experiment [4] and in experiment [5] was more than 10 µM each time.

By IC50 is commonly meant the concentration that gives 50% inhibition.

(Values after ChEMBL document CHEMBL3091443, “Synthesis of novel 7-substituted pyrido[2',3':4,5]furo[3,2-d]pyrimidin-4-amines and their N-aryl analogues and evaluation of their inhibitory activity against Ser/Thr kinases” (Bioorg Med Chem Lett, 2013).)
